Drawing on ChEMBL document CHEMBL4184263, “Synthetic analogues of the montanine-type alkaloids with activity against apoptosis-resistant cancer cells” (2018), this text covers inhibition and GI50 for 16 molecules.

Assay [1] can be described thus: Antiproliferative activity against human GSC22 cells assessed as inhibition of cell proliferation at 10 uM incubated for 72 hrs by bromodeoxyuridine incorporation based immunoassay. Format: functional. In a few lines:
(§1)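 Patient-derived glioblastoma stem-like GSC22 cells were seeded at 1×10^3 cells/well and cultured for 24 h. They were then exposed for 72 h to compound at 1 μM to 30 μM, with DMSO as vehicle control. BrdU was added for the final 4 h. Incorporation was detected with a peroxidase-conjugated anti-BrdU antibody and substrate reaction read at 450/550 nm. Data are mean ± SEM, n=3, compared with vehicle.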

The species entered for assay [2] is Homo sapiens. Kind of assay: Antiproliferative activity against human GSC22 cells assessed as inhibition of cell proliferation at 1 uM incubated for 72 hrs by bromodeoxyuridine incorporation based immunoassay. Format: functional. In a few lines: as §1
The test system of assay [3] is B16-F10. Description: Growth inhibition of apoptosis sensitive mouse B16F10 cells assessed as reduction in cell viability incubated for 72 hrs by MTT assay. The following applies: B16-F10, 72 h. Format: functional. In a few lines: (§2)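 Cells were grown at 37 °C, 95% humidity and 5% CO₂, trypsinized and seeded. After 24 h they were treated for 72 h with compound from 10 nM to 100 μM, prepared from a 10 mM DMSO stock, or left untreated. Viability was read as MTT reduction to formazan, with untreated control optical density set as 100%. The 50% growth-reducing concentration was derived as the mean of experiments run in sextuplicate.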
For orientation: Tetrazolium dyes change colour on reduction, which living cells bring about.

In assay [4] the test system is A549. Kind of assay: Growth inhibition of apoptosis resistant human A549 cells assessed as reduction in cell viability incubated for 72 hrs by MTT assay. Format: functional. The following applies: A549, 72 h. The method in brief: as §2
In assay [5] the test system is Hs 683. Kind of assay: Growth inhibition of apoptosis sensitive human Hs683 cells assessed as reduction in cell viability incubated for 72 hrs by MTT assay. It is filed as functional. The following applies: Hs 683, 72 h. The method in brief: as §2
In assay [6] the test system is U373 MG. Description: Growth inhibition of apoptosis resistant human U373 cells assessed as reduction in cell viability incubated for 72 hrs by MTT assay. It is filed as functional, U-373MG ATCC. The method in brief:
as §2

Assay [7] has as its system MCF7. Description: Growth inhibition of apoptosis sensitive human MCF7 cells assessed as reduction in cell viability incubated for 72 hrs by MTT assay. Format: functional. The following applies: MCF7, 72 h. In a few lines: as §2
For assay [8], the system named is SK-MEL-28. Description: Growth inhibition of apoptosis resistant human SK-MEL-28 cells assessed as reduction in cell viability incubated for 72 hrs by MTT assay. It is filed as functional. As to conditions: SK-MEL-28, 72 h. The method in brief: as §2

The term inhibition denotes how much of the control response was suppressed. As a reminder, the GI50 is the concentration that inhibits growth by half.

Calls of active or inactive are those of the source. The rule behind the calls is not given here. Bounds are passed on as bounds.

Regarding `CO[C@@H]1C=C[C@@]23c4cc5c(cc4CN(C[C@@H]2O)[C@H]3C1)OCO5` [(+)-HAEMANTHAMINE], in assay [1], the inhibition at 10 µM lay in the range of 80 to 95%. Further, the inhibition result in assay [2] is “Active”.

In the case of `CO[C@H]1C[C@H]2C(=C[C@@H]1Cl)[C@H]1C[N@@+]2([O-])Cc2cc3c(cc21)OCO3`, the GI50 in assay [3], in assay [4], in assay [5], in assay [6], in assay [7] and in assay [8] was over 100 µM throughout.

With `CO[C@H]1C[C@H]2C(=C[C@@H]1c1c[nH]c3ccccc13)[C@H]1C[N@@]2Cc2cc3c(cc21)OCO3`, the GI50 in assay [3] is 4 µM; in assay [4] it was 18 µM; in assay [5] it was 24 µM; in assay [6] it was 9 µM; in assay [7], 23 µM; in assay [8], 9 µM. Moreover, in assay [1], the inhibition at 10 µM fell in the range of 80 to 95%. Besides, in assay [2], the inhibition result was “Active”.

Regarding `C#CC[N@@+]12Cc3cc4c(cc3[C@H](C1)C1=C[C@H](Cl)[C@@H](OC)C[C@@H]12)OCO4`, the GI50 in assay [3], in assay [4], in assay [5], in assay [6], in assay [7] and in assay [8] was over 100 µM in each case.

Regarding `CO[C@H]1C[C@H]2C(=C[C@H]1Br)[C@H]1C[N@@]2Cc2cc3c(cc21)OCO3`, the GI50 in assay [3] was 7 µM; in assay [4] it was 9 µM; in assay [5] it was 5 µM; in assay [6], 25 µM; in assay [7], 19 µM; in assay [8] it was 18 µM.

With `CO[C@H]1C[C@H]2C(=C[C@@H]1NCc1ccccc1)[C@H]1C[N@@]2Cc2cc3c(cc21)OCO3`, the GI50 in assay [3] turned out to be 10 µM; in assay [4], 59 µM; in assay [5], 67 µM; in assay [6] it was 72 µM; in assay [7], 44 µM; in assay [8], 65 µM.

With `CO[C@H]1C[C@H]2C(=C[C@@H]1O)[C@H]1CN2Cc2cc3c(cc21)OCO3`, the GI50 in assay [3] turned out to be 8 µM; in assay [4], 5 µM; in assay [5], 4 µM; in assay [6] it was 31 µM; in assay [7] it was 13 µM; in assay [8], 8 µM.

Consider `C=CCO[C@H]1C=C2[C@H]3C[N@@](Cc4cc5c(cc43)OCO5)[C@H]2C[C@@H]1OC`, for which the GI50 in assay [3] was 7 µM; in assay [4], 10 µM; in assay [5] it was 7 µM; in assay [6], 20 µM; in assay [7], 20 µM; in assay [8] it was 14 µM.

Consider `CCO[C@H]1C=C2[C@H]3C[N@@](Cc4cc5c(cc43)OCO5)[C@H]2C[C@@H]1OC`, for which the GI50 was 40 µM in assay [3]; 59 µM in assay [4]; over 100 µM in assay [5]; over 100 µM in assay [6]; 82 µM in assay [7]; over 100 µM in assay [8].

With `CO[C@H]1C[C@H]2C(=C[C@@H]1Cl)[C@H]1C[N@@]2Cc2c1cc1c(c2I)OCO1`, the concentration for 50% growth inhibition (GI50) in assay [3], in assay [4], in assay [5], in assay [6], in assay [7] and in assay [8] was over 100 µM in each case.

Regarding `CO[C@H]1C[C@H]2C(=C[C@@H]1Cl)[C@H]1C[N@@]2Cc2cc3c(cc21)OCO3`, the GI50 in assay [3] is 7 µM; in assay [4], 6 µM; in assay [5], 6 µM; in assay [6], 51 µM; in assay [7], 17 µM; in assay [8], 26 µM.

With `C#CCO[C@H]1C=C2[C@H]3C[N@@](Cc4cc5c(cc43)OCO5)[C@H]2C[C@@H]1OC`, the GI50 in assay [3] was 10 µM; in assay [4], 23 µM; in assay [5], 24 µM; in assay [6] it was 42 µM; in assay [7], 28 µM; in assay [8], 28 µM.

As for `CO[C@H]1C[C@H]2C(=C[C@@H]1Cl)[C@H]1C[N@@]2Cc2c(I)c3c(c(I)c21)OCO3`, the GI50 was 39 µM in assay [3]; 78 µM in assay [4]; 71 µM in assay [5]; over 100 µM in assay [6]; 78 µM in assay [7]; over 100 µM in assay [8].

Regarding `CO[C@H]1C[C@H]2C(=C[C@@H]1O)[C@H]1C[N@]2[C@@H](OS(C)(=O)=O)c2cc3c(cc21)OCO3`, the GI50 in assay [3] was 72 µM; in assay [4], over 100 µM; in assay [5], over 100 µM; in assay [6], over 100 µM; in assay [7], over 100 µM; in assay [8], over 100 µM.

Turning to `CO[C@H]1C=C2[C@H]3C[N@@](Cc4cc5c(cc43)OCO5)[C@H]2C[C@@H]1OC`, the GI50 in assay [3] was 3 µM; in assay [4] it was 3 µM; in assay [5], 3 µM; in assay [6], 5 µM; in assay [7], 4 µM; in assay [8], 4 µM. The inhibition at 10 µM in assay [1] was 80 to 95%. Further, in assay [2], the inhibition result was “Active”.

Take `CO[C@H]1C[C@H]2C(=C[C@@H]1c1ccc[nH]1)[C@H]1C[N@@]2Cc2cc3c(cc21)OCO3`: the GI50 in assay [3] is 11 µM; in assay [4], 86 µM; in assay [5], 95 µM; in assay [6], over 100 µM; in assay [7] it was 68 µM; in assay [8], 67 µM.
